Reference: ChEMBL document CHEMBL1146494, “Anthrone and oxanthrone C-glycosides from Picramnia latifolia collected in Peru” (J Nat Prod, 2004)
Converted amounts (≈) assume the structure as drawn.

Key:
[1] = Cytotoxicity against HUVEC; format: cell-based; conditions: human, HUVEC cells; read-out: ED50 (the source's name)
LNCaP = experiment: Cytotoxicity against human LNCAP cells; format: functional; conditions: read-out: ED50 (the source's name)
Lu1 = experiment: Cytotoxicity against human Lu1 cells; format: functional; conditions: read-out: ED50 (the source's name)
MCF7 = experiment: Cytotoxicity against human MCF7 cells; format: functional; conditions: read-out: ED50 (the source's name)
Mus musculus [2] = experiment: Toxicity in human LNCAP cells xenografted mouse at 6.25 to 50 mg/kg, ip after 4 days; format: organism-based; parameters: dose 6.25-50 mg/kg, route intraperitoneal; conditions: in vivo, 96 h
Summary of the method: (§1)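 In vivo hollow fiber assay in mice. Fibers containing the cancer cells were implanted at intraperitoneal and subcutaneous sites. The compound was given i.p. at 6.25, 12.5, 25 and 50 mg/kg body weight per injection, once daily for 4 days. Readouts were growth of the fiber-borne cells at each site, plus body weight and overt toxicity over the test period.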

Mus musculus [3] = experiment: Toxicity in human MCF7 cells xenografted mouse at 6.25 to 50 mg/kg, ip after 4 days; format: organism-based; parameters: dose 6.25-50 mg/kg, route intraperitoneal; conditions: in vivo, 96 h; summary of the method: as §1
Mus musculus [4] = experiment: Toxicity in human Lu1 cells xenografted mouse at 6.25 to 50 mg/kg, ip after 4 days; format: organism-based; parameters: dose 6.25-50 mg/kg, route intraperitoneal; conditions: in vivo, 96 h; summary of the method: as §1

| Structure (SMILES) | CC50 [1] [µg/mL] | EC50 (LNCaP) [µg/mL] | EC50 (Lu1) [µg/mL] | EC50 (MCF7) [µg/mL] | Activity (Mus musculus [2]) | Activity (Mus musculus [3]) | Activity (Mus musculus [4]) |
| --- | --- | --- | --- | --- | --- | --- | --- |
| COc1cc2ccc(=O)oc2cc1O [SCOPOLETIN] | > 5 | > 5 | > 5 | > 5 |  |  |  |
| Cc1cc(O)c2c(c1)[C@@H](C[C@H]1OC[C@@H](OC(=O)c3ccccc3)[C@@H](O)[C@@H]1O)c1cccc(O)c1C2=O [PICRAMNIOSIDE G] | > 5 | > 5 | > 5 | > 5 |  |  |  |
| COc1cc(O)c2c(c1)C(=O)c1c(O)cc(C)cc1C2=O | > 5 | > 5 | > 5 | > 5 |  |  |  |
| Cc1cc(O)c2c(c1)C(=O)c1cccc(O[C@@H]3O[C@H](CO)[C@@H](O)[C@H](O)[C@H]3O)c1C2=O [PULMATIN] | > 5 | > 5 | > 5 | > 5 |  |  |  |
| Cc1cc(O)c2c(c1)[C@H](C[C@H]1OC[C@@H](OC(=O)c3ccccc3)[C@@H](O)[C@@H]1O)c1cccc(O)c1C2=O [PICRAMNIOSIDE H] | > 5 | > 5 | > 5 | > 5 |  |  |  |
| CC[C@H](CC[C@@H](C)[C@H]1CC[C@H]2[C@@H]3CC=C4C[C@@H](O)CC[C@]4(C)[C@H]3CC[C@]12C)C(C)C [BETA-SITOSTEROL] | > 5 | > 5 | > 5 | > 5 |  |  |  |
| Cc1cc(O)c2c(c1)C(=O)c1cccc(O)c1C2=O [CHRYSOPHANOL] | > 5 | > 5 | > 5 | > 5 |  |  |  |
| O=c1ccc2ccc(O)cc2o1 [UMBELLIFERONE] | > 5 | > 5 | > 5 | > 5 |  |  |  |
| Cc1cc(O)c2c(c1)C(=O)c1ccc(O)c(O)c1C2=O | 5 (≈ 18.5 µM) | 3.6 (≈ 13.3 µM) | 3 (≈ 11.1 µM) | 4.7 (≈ 17.4 µM) | Non-toxic | Non-toxic | Non-toxic |
| Cc1cc(O)c2c(c1)-c1cccc3ccc(O)c(c13)C2=O | > 5 | > 5 | > 5 | > 5 |  |  |  |
| Cc1cc(O)c2c3c(cccc13)-c1cccc(O)c1C2=O | > 5 | > 5 | > 5 | > 5 |  |  |  |
| Cc1cc(O[C@@H]2O[C@H](CO)[C@@H](O)[C@H](O)[C@H]2O)c2c(c1)C(=O)c1cccc(O)c1C2=O [CHRYSOPHANEIN] | > 5 | > 5 | > 5 | > 5 |  |  |  |
| CC[C@H](CC[C@@H](C)[C@H]1CC[C@H]2[C@@H]3CC=C4C[C@@H](O[C@@H]5O[C@H](CO)[C@@H](O)[C@H](O)[C@H]5O)CC[C@]4(C)[C@H]3CC[C@]12C)C(C)C [SITOGLUSIDE] | > 5 | > 5 | > 5 | > 5 |  |  |  |
